PubChem BioAssay
Active and inactive are the calls of the source.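 Rule for the calls, unless noted: active = viability loss from added drug above about 55%, and viability with drug at most 40%, in both replicates (limit read from the data, passing the limit was not always enough); inconclusive = both conditions met in only one replicate; inactive = neither replicate meets both conditions.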

What was measured:
[1] = Her2 expression decrease, cell viability multiplex – SKBR3 breast tumor cells, AlphaScreen, ATP viability, primary screen (AID 461;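 active = Her2 level under about 52% in both replicate screens, with viability over 70% of control, limit read from the data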;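 for Her2 level: lower value means less Her2 protein in the cells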;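 for viability: percent of carrier control wells set as 100% viability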); conditions: SKBR3 Her2 protein level, 18-24 h, measured here: SKBR3 viability, ATP luminescence, at 10 µM
[2] = target: Receptor tyrosine-protein kinase erbB-2 (Homo sapiens) (UniProt P04626); assay: as above; conditions: 18-24 h, at 10 µM, stronger effect = lower value
[3] = reduced viability of SK-BR-3 breast cancer cells – cell-based, 24 h, human, pilot screen (AID 572;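 active = viability at or below 10% of carrier control in both of two separate runs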;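 note: compound exposure lasted between 18 and 24 h rather than exactly 24 h; 100% = carrier-treated control wells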); conditions: SK-BR-3 viability, CellTiter-Glo luminescence, at 10 µM, stronger effect = lower value
[4] = HUVEC growth inhibition – cell-based, human, primary screen (AID 575;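 active = viability at or below 30% in both replicate assays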;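 note: 100% = median of untreated cell wells with 0.1% DMSO on each plate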); conditions: HUVEC proliferation, CellTiter-Glo luminescence, 72 h; at 10 µM; stronger effect = lower value
Summary of the method: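 Timing: 72 h treatment at 37 °C; material: HUVEC primary cells; technique: CellTiter-Glo luminescence measuring cellular ATP; controls: vehicle and MePR control wells; measure: percent of median DMSO-control luminescence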

[5] = H69AR cell proliferation blockers – human, duplicate replicates, primary screen (AID 580;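 active = viability at or under a set limit in both replicates, limit being median viability minus 3 SD, cut at about 48% in these data, passing the limit was not always enough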;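 note: 100% = mean luminescence of untreated wells and 0% = no signal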); conditions: H69AR lung tumor cells viability, ATP luminescence, 72 h; at 10 µM; stronger effect = lower value
[6] = MRP1 drug-resistance reversers in H69AR cells – cell-based, doxorubicin co-treatment, pilot screen (AID 601); conditions: CellTiter-Glo, 72 h, at 10 µM; for differential viability (reversal): stronger effect = higher value
[7] = yeast transport mutant growth inhibition pilot in 384-well plates, post-Golgi transport modulator project (AID 636; in the data active = inhibition above about 31%); conditions: absorbance 615 nm, about 18 h, stronger effect = higher value
[8] = growth suppression of yeast trafficking mutant, preliminary HTS, modulators of trafficking downstream of Golgi apparatus project, 1536-format plate, OD 615 nm (AID 637; in the data active = inhibition above about 30%); conditions: yeast transport mutant growth, absorbance 615 nm, 18 h; stronger effect = higher value
[9] = H69AR cells + 2 uM doxorubicin, measured here: viability with 2 uM doxorubicin, stronger effect = lower value
[10] = H69AR cells, compound alone cytotoxicity

Sequence of Receptor tyrosine-protein kinase erbB-2 (Homo sapiens) (P04626 whole entry, looked up): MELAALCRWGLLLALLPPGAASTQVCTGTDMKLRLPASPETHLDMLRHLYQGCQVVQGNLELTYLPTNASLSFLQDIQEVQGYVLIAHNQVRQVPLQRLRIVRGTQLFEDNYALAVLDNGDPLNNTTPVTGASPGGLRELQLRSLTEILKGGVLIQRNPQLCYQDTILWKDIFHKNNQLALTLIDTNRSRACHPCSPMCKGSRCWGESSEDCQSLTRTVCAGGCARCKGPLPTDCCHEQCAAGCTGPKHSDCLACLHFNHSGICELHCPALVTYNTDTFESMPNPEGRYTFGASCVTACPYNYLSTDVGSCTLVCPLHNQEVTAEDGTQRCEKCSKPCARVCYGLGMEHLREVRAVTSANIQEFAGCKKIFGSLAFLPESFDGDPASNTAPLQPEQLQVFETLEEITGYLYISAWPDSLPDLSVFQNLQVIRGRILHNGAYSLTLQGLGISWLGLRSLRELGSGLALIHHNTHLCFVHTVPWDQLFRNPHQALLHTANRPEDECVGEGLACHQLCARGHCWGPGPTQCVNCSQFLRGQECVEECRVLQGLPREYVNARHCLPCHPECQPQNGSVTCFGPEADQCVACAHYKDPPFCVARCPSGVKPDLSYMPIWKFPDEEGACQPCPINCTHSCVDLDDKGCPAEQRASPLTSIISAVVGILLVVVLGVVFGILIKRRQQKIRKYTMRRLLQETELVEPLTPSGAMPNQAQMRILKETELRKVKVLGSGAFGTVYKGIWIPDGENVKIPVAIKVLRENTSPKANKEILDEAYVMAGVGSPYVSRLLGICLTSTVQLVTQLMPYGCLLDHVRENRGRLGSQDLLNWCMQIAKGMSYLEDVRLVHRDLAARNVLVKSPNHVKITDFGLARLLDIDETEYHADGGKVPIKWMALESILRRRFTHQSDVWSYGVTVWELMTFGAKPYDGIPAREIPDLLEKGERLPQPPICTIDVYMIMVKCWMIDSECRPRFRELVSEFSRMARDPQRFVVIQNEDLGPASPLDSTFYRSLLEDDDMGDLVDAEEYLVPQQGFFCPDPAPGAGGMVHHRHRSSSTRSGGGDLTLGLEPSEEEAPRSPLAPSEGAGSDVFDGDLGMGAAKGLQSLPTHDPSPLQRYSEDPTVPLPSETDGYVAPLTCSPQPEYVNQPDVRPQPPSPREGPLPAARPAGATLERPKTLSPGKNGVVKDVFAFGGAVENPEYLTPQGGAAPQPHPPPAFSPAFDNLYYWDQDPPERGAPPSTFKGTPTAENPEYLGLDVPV

Compound: O=C(COC(=O)c1ccc(S(=O)(=O)Nc2ccccc2)cc1)NCCN1C(=O)CSC1=O
- viability [1]: 107%
- Her2 level [2]: 108% (inactive)
- viability [3]: 107% (inactive)
- viability [4]: 100% (inactive)
- viability [5]: 95.3% (inactive)
- differential viability (reversal) ([6]; H69AR cells + 2 uM doxorubicin): 9.27% (inactive)
- viability [6, 9]: 86%
- viability [6, 10]: 95.3%
- inhibition [7]: -5.07% (inactive)
- inhibition [8]: -3.93% (inactive)

Compound: CCCCCCNC(=O)Cc1c(O)c2ccccc2[nH]c1=O
- viability [1]: 105%
- Her2 level [2]: 90.5% (inactive)
- viability [3]: 105% (inactive)
- viability [4]: 114% (inactive)
- viability [5]: 94.9% (inactive)
- differential viability (reversal) ([6]; H69AR cells + 2 uM doxorubicin): 14.7% (inactive)
- viability [6, 9]: 80.2%
- viability [6, 10]: 94.9%
- inhibition [7]: -5.27% (inactive)
- inhibition [8]: 7.67% (inactive)

Compound: CCCCN(CC)CCCNC(=O)CS(=O)(=O)Cc1nc(-c2cccc(OC)c2)oc1C
- viability [1]: 92%
- Her2 level [2]: 112% (inactive)
- viability [3]: 92% (inactive)
- viability [4]: 80.1% (inactive)
- viability [5]: 97.2% (inactive)
- differential viability (reversal) ([6]; H69AR cells + 2 uM doxorubicin): 10.4% (inactive)
- viability [6, 9]: 86.7%
- viability [6, 10]: 97.2%
- inhibition [7]: 0.66% (inactive)
- inhibition [8]: -11.3% (inactive)

Compound: c1csc(-c2nc3nc4ccccc4nc3n2Cc2ccc3c(c2)OCO3)c1
- viability [1]: 98.5%
- Her2 level [2]: 75% (inactive)
- viability [3]: 98.5% (inactive)
- viability [4]: 61.6% (inactive)
- viability [5]: 78% (inactive)
- differential viability (reversal) ([6]; H69AR cells + 2 uM doxorubicin): 16.4% (inactive)
- viability [6, 9]: 61.6%
- viability [6, 10]: 78%
- inhibition [7]: 10.5% (inactive)
- inhibition [8]: 0.79% (inactive)

Compound: CCOc1ccc(-n2cc(C(=O)Nc3cccc(C)n3)c3cc(OC)c(OC)cc3c2=O)cc1
- viability [1]: 110%
- Her2 level [2]: 91% (inactive)
- viability [3]: 110% (inactive)
- viability [4]: 71.8% (inactive)
- viability [5]: 64.4% (inactive)
- differential viability (reversal) ([6]; H69AR cells + 2 uM doxorubicin): -11.8% (inactive)
- viability [6, 9]: 76.2%
- viability [6, 10]: 64.4%
- inhibition [7]: -5.47% (inactive)
- inhibition [8]: 4.43% (inactive)

Compound: Cc1nc2sc(C(c3ccc(Br)cc3)N3CC(C)OC(C)C3)c(O)n2n1 (stereo not given)
- viability [1]: 80%
- Her2 level [2]: 112% (inactive)
- viability [3]: 80% (inactive)
- viability [4]: 109% (inactive)
- viability [5]: 105% (inactive)
- differential viability (reversal) ([6]; H69AR cells + 2 uM doxorubicin): 15.2% (inactive)
- viability [6, 9]: 90.2%
- viability [6, 10]: 105%
- inhibition [7]: -2.21% (inactive)
- inhibition [8]: -3.44% (inactive)

Compound: O=C(CCCn1c(=S)[nH]c2ccccc2c1=O)N1CCCCC1
- viability [1]: 86%
- Her2 level [2]: 108% (inactive)
- viability [3]: 86% (inactive)
- viability [4]: 87.1% (inactive)
- viability [5]: 96.8% (inactive)
- differential viability (reversal) ([6]; H69AR cells + 2 uM doxorubicin): 6.58% (inactive)
- viability [6, 9]: 90.2%
- viability [6, 10]: 96.8%
- inhibition [7]: -2.63% (inactive)
- inhibition [8]: -8.1% (inactive)

Compound: OC(CN1CCN(c2ccccn2)CC1)Cn1c2ccccc2c2ccccc21 (stereo not given)
- viability [1]: 100%
- Her2 level [2]: 114% (inactive)
- viability [3]: 100% (inactive)
- viability [4]: 67.2% (inactive)
- viability [5]: 82.1% (inactive)
- differential viability (reversal) ([6]; H69AR cells + 2 uM doxorubicin): -10.4% (inactive)
- viability [6, 9]: 92.4%
- viability [6, 10]: 82.1%
- inhibition [7]: -0.65% (inactive)
- inhibition [8]: 6.5% (inactive)

Compound: Cc1ccc(C(=O)N2CCCC(c3nc4c(nnn4Cc4ccccc4)c(=O)[nH]3)C2)cc1 (stereo not given)
- viability [1]: 80.5%
- Her2 level [2]: 105% (inactive)
- viability [3]: 80.5% (inactive)
- viability [4]: 110% (inactive)
- viability [5]: 83.4% (inactive)
- differential viability (reversal) ([6]; H69AR cells + 2 uM doxorubicin): 24.5% (inactive)
- viability [6, 9]: 58.9%
- viability [6, 10]: 83.4%
- inhibition [7]: -3.08% (inactive)
- inhibition [8]: 7.33% (inactive)

Compound: Cn1c(=O)n(C)c2cc(CNc3ccc(N4CCOCC4)c(C(=O)O)c3)ccc21
- viability [1]: 107%
- Her2 level [2]: 89.5% (inactive)
- viability [3]: 107% (inactive)
- viability [4]: 113% (inactive)
- viability [5]: 89.6% (inactive)
- differential viability (reversal) ([6]; H69AR cells + 2 uM doxorubicin): -2.67% (inactive)
- viability [6, 9]: 92.2%
- viability [6, 10]: 89.6%
- inhibition [7]: -3.33% (inactive)
- inhibition [8]: 0.49% (inactive)

Compound: Cc1ccc(NC(=O)Nc2ccc3c(c2)N(C)C(=O)CS3)nc1
- viability [1]: 108%
- Her2 level [2]: 68.5% (inactive)
- viability [3]: 108% (inactive)
- viability [4]: 45.5% (inactive)
- viability [5]: 88.3% (inactive)
- differential viability (reversal) ([6]; H69AR cells + 2 uM doxorubicin): -8.16% (inactive)
- viability [6, 9]: 96.4%
- viability [6, 10]: 88.3%
- inhibition [7]: -3.73% (inactive)
- inhibition [8]: -0.33% (inactive)

Compound: COC(=O)c1ccc(Cl)c(NC(C)=O)c1
- viability [1]: 108%
- Her2 level [2]: 99.5% (inactive)
- viability [3]: 108% (inactive)
- viability [4]: 70.9% (inactive)
- viability [5]: 97.2% (inactive)
- differential viability (reversal) ([6]; H69AR cells + 2 uM doxorubicin): 7.73% (inactive)
- viability [6, 9]: 89.5%
- viability [6, 10]: 97.2%
- inhibition [7]: -1.17% (inactive)
- inhibition [8]: -0.33% (inactive)

Compound: COc1cc(NC(=O)c2cc(OC)c(OC)c(OC)c2)c(OC)cc1NC(=O)CN1CCCCC1
- viability [1]: 86.5%
- Her2 level [2]: 68.5% (inactive)
- viability [3]: 86.5% (inactive)
- viability [4]: 67.9% (inactive)
- viability [5]: 65.9% (inactive)
- differential viability (reversal) ([6]; H69AR cells + 2 uM doxorubicin): -11.7% (inactive)
- viability [6, 9]: 77.6%
- viability [6, 10]: 65.9%
- inhibition [7]: -5.27% (inactive)
- inhibition [8]: -7.5% (inactive)

Compound: Cc1cccc(NC(=O)CSc2nnc(-c3cc(C)n(-c4ccccc4)c3C)o2)c1C
- viability [1]: 115%
- Her2 level [2]: 91% (inactive)
- viability [3]: 115% (inactive)
- viability [4]: 66.3% (inactive)
- viability [5]: 76.2% (inactive)
- differential viability (reversal) ([6]; H69AR cells + 2 uM doxorubicin): -3.98% (inactive)
- viability [6, 9]: 80.2%
- viability [6, 10]: 76.2%
- inhibition [7]: 0.26% (inactive)
- inhibition [8]: -6.03% (inactive)
